Results published in article PMC12123436 (RSC Chemical Biology, 2025).

Experiments:
[1] = tested on: U87-MG cells; assay: MTT; type: cell-based, human; settings: for IC50: read-out: IC50,dark, 4 h incubation in dark, dark 20 min, then 16 h dark
Method in brief: (§1)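 In an MTT assay, cells were incubated with test compound in the dark for 4 h. They were then kept dark or irradiated at 450 nm (10 mW cm−2) for 20 min, and held a further 16 h in the dark. IC50 values were obtained under dark and light conditions, and the phototoxicity index was taken as IC50,dark/IC50,light.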

[2] = tested on: MCF-7 cells; assay: MTT; type: cell-based; settings: for IC50: read-out: IC50,dark, 4 h incubation in dark, dark 20 min, then 16 h dark
Method in brief: as §1

[3] = tested on: HEK293 cells; assay: MTT; type: cell-based; settings: for IC50: read-out: IC50,dark, 4 h incubation in dark, dark 20 min, then 16 h dark
Method in brief: as §1

[4] = Photophysical; type: physicochemical; settings: for λem: λex = 350 nm; for τo: λex = 375 nm
[5] = Singlet oxygen quantum yield with 1,3-diphenylisobenzofuran as scavenger; type: physicochemical; settings: aerated CH3CN, 298 K, λex = 450 nm
[6] = Emission response upon photoirradiation at 450 nm; type: physicochemical; settings: for Emission lifetime τ after photoirradiation / λem after photoirradiation: 10 μM, aerated PBS/DMSO (9:1), 450 nm (10 mW cm−2) 20 min; for λem after photoirradiation: λex = 350 nm
Method in brief: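 Test compound (10 μM) in aerated PBS/DMSO (9:1, v/v) was irradiated at 450 nm (10 mW cm−2) for 20 min at 298 K. Photoproducts were followed by RP-HPLC and identified by ESI-MS. Emission was recorded before and after irradiation (λex 350 nm), and I/Io was taken as the ratio of these intensities. Lifetimes were measured at emission maxima (λex 375 nm).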

[7] = Phosphorogenic response towards BCN-OH; type: physicochemical; settings: 10 μM, BCN-OH 500 μM, aerated PBS/DMSO (9:1), dark 16 h; for λem after incubation with BCN-OH: λex = 350 nm
Method in brief: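 Test compound (10 μM) was incubated with excess BCN-OH (500 μM) in aerated PBS/DMSO (9:1, v/v) at 298 K in the dark for 16 h. Emission was recorded with λex 350 nm, and I/Io was taken as intensity with versus without BCN-OH. Lifetimes were measured at emission maxima (λex 375 nm).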

[8] = tested on: U87-MG cells; assay: Cellular uptake by ICP-MS; type: cell-based, human; settings: 5 µM, 4 h, 37°C
[9] = tested on: MCF-7 cells; assay: Cellular uptake by ICP-MS; type: cell-based; settings: 5 µM, 4 h, 37°C
[10] = tested on: HEK293 cells; assay: Cellular uptake by ICP-MS; type: cell-based; settings: 5 µM, 4 h, 37°C
[11] = tested on: U87-MG cells; assay: Annexin V/propidium iodide flow cytometry; type: cell-based, human; settings: 1 μM, 4 h, photoirradiation at 450 nm (10 mW cm−2) 20 min
Method in brief: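 Cells were pretreated with test compound (1 μM, 4 h), then kept unirradiated or continuously irradiated at 450 nm (10 mW cm−2) for 20 min. They were stained for 15 min with Alexa Fluor 647–Annexin V (λex 638 nm) and propidium iodide (100 μg mL−1 stock; λex 561 nm). Analysis was by flow cytometry.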

[12] = tested on: U87-MG cells; assay: Cellular uptake mechanism studies; type: cell-based, human; settings: 20 µM, 1 h
[13] = tested on: U87-MG cells; assay: Cell death mechanism studies by LSCM; type: cell-based, human; settings: 5 μM, 4 h
Method in brief: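 For mitochondrial membrane potential, live cells were pretreated with test compound (5 μM, 4 h), then left unirradiated or irradiated at 450 nm (10 mW cm−2) for 20 min. They were stained with rhodamine 123 (5 μM, 15 min) and imaged by confocal microscopy (λex 488 nm, λem 500–550 nm).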

[14] = potassium phosphate buffer (50 mM, pH 7.4)/CH3CN (1:1), 298 K
[15] = + RGD peptide pretreatment (50 µM, 30 min)

[Ir(pqe)2(bpy-CONH2)](PF6) [complex 4]
PI (IC50,dark/IC50,light) [1]: 103 | IC50 [1]: 4.1 ± 0.2 µM | PI (IC50,dark/IC50,light) [2]: 105 | IC50 [2]: 4.2 ± 0.1 µM | PI (IC50,dark/IC50,light) [3]: 100 | IC50 [3]: 5 ± 0.1 µM | λem ([4]; CH3CN, 298 K): 631 nm | τo ([4]; CH3CN, 298 K): 0.67 μs | τo ([4]; EtOH/MeOH (4:1) glass, 77 K): 4.23 μs | Φem [4, 14]: 0.02 | λem [4, 14]: 648 nm | τo [4, 14]: 0.34 μs

[Ir(pqe)2(bpy-CONH-S-Tz-Cl)](PF6) [complex 1]
λem ([4]; CH3CN, 298 K): 632 nm | τo ([4]; CH3CN, 298 K): 0.68 μs | τo ([4]; EtOH/MeOH (4:1) glass, 77 K): 4.25 μs | Φem [4, 14]: 0.002 | λem [4, 14]: 650 nm | τo [4, 14]: 0.23 μs | 1O2 quantum yield (ΦΔ) [5]: 0.55

[Ir(pqe)2(bpy-CONH-S-Tz-S-Et)](PF6) [complex 2]
PI (IC50,dark/IC50,light) [1]: 138 | IC50 [1]: 11 ± 1 µM | PI (IC50,dark/IC50,light) [2]: 150 | IC50 [2]: 15 ± 1 µM | PI (IC50,dark/IC50,light) [3]: 133 | IC50 [3]: 12 ± 1 µM | λem ([4]; CH3CN, 298 K): 631 nm | τo ([4]; CH3CN, 298 K): 0.60 μs | τo ([4]; EtOH/MeOH (4:1) glass, 77 K): 4.38 μs | Φem [4, 14]: 0.002 | λem [4, 14]: 650 nm | τo [4, 14]: 0.18 μs | 1O2 quantum yield (ΦΔ) [5]: 0.60 | Emission lifetime τ after photoirradiation [6]: 0.29 μs | λem after photoirradiation [6]: 648 nm | Emission lifetime τ after incubation with BCN-OH [7]: 0.37 μs | λem after incubation with BCN-OH [7]: 631 nm

[Ir(pqe)2(bpy-CONH-S-Tz-S-RGD)](CF3COO) [conjugate 1-RGD]
PI (IC50,dark/IC50,light) [1]: 325 | IC50 [1]: 26 ± 1 µM | PI (IC50,dark/IC50,light) [2]: 236 | PI (IC50,dark/IC50,light) [3]: >38 | IC50 [3]: > 50 µM | Amount of iridium per average cell [8, 15]: 0.34 fmol | Amount of iridium per average cell ([8]; − RGD): 0.70 fmol | Amount of iridium per average cell [9, 15]: 0.25 fmol | Amount of iridium per average cell ([9]; − RGD): 0.32 fmol | Amount of iridium per average cell [10, 15]: 0.030 fmol | Amount of iridium per average cell ([10]; − RGD): 0.032 fmol | Population of apoptotic cells [11]: 98.28% | Φem ([4]; CH3CN, 298 K): 0.003 | λem ([4]; CH3CN, 298 K): 631 nm | τo ([4]; CH3CN, 298 K): 0.58 μs | τo ([4]; EtOH/MeOH (4:1) glass, 77 K): 4.14 μs | Φem [4, 14]: 0.001 | λem [4, 14]: 648 nm | τo [4, 14]: 0.19 μs | Emission lifetime τ after photoirradiation [6]: 0.26 μs | λem after photoirradiation [6]: 648 nm | Time to complete photodissociation of S,S-tetrazine moiety ([6]; steady-state irradiation at 450 nm, 298 K): 20 min | Emission lifetime τ after incubation with BCN-OH [7]: 0.33 μs | λem after incubation with BCN-OH [7]: 632 nm | Cellular uptake efficiency after metabolic or endocytosis inhibitors ([12]; 2-deoxy-D-glucose and oligomycin, or NH4Cl or chloroquine): substantially reduced | Amount of intracellular iridium at low temperature vs 37 °C ([12]; 4 °C): significantly decreased | Internalisation after cation transporter inhibitor ([12]; tetraethylammonium chloride (1 mM) pretreatment): remained unaffected | Intracellular ROS (CM-H2DCFDA emission) ([13]; 450 nm 20 min vs dark): effective intracellular ROS generation | Mitochondrial membrane potential (rhodamine 123 emission) ([13]; after 450 nm 20 min vs dark): significantly diminished in intensity

[Ir(pqe)2(bpy-CONH-SCN)](PF6) [complex 3]
PI (IC50,dark/IC50,light) [1]: 135 | IC50 [1]: 2.7 ± 0.1 µM | PI (IC50,dark/IC50,light) [2]: 125 | IC50 [2]: 2.5 ± 0.1 µM | PI (IC50,dark/IC50,light) [3]: 88 | IC50 [3]: 3.5 ± 0.2 µM | λem ([4]; CH3CN, 298 K): 634 nm | τo ([4]; CH3CN, 298 K): 0.69 μs | τo ([4]; EtOH/MeOH (4:1) glass, 77 K): 4.79 μs | Φem [4, 14]: 0.02 | λem [4, 14]: 648 nm | τo [4, 14]: 0.35 μs | 1O2 quantum yield (ΦΔ) [5]: 0.81
